Measured values of several laboratories.
Compare with care: the assays were run in different laboratories.
Observed: cell growth or viability

| Compound | cell line | assay | setting | IC50 [µM] |
| --- | --- | --- | --- | --- |
| O=C1CCC(N2C(=O)c3cccc4c(Cc5cnn(C6CCN(C(=O)C7(O)CC7)CC6)c5)ccc2c34)C(=O)N1 (centres unmarked) | NCI-H929 | – | – | 9e-05 |
| O=C(NO)c1ccc(Cn2cnc3c(Nc4ccc(Cl)cc4)ncnc32)cc1 | Raji | MTT | 72 h | 0.36 |
| O=C(Nc1ccc(C(F)(F)F)cc1)Nc1nc2cc(-c3ccc4ncn(CCN5CCOCC5)c(=O)c4c3)ccc2s1 | PC-9 | MTT | 72 h | > 20 |
| Nc1ccccc1NC(=O)c1ccc(Cn2cnc3c(Nc4ccc(Cl)cc4)ncnc32)cc1 | Raji | MTT | 72 h | 0.11 |
| O=C1CCC(N2C(=O)c3cccc4c(Cc5cnn(C6CCN(C(=O)CO)CC6)c5)ccc2c34)C(=O)N1 (centres unmarked) | NCI-H929 | – | – | 0.00016 |
| Cc1nc(Nc2ncc(C(=O)Nc3c(C)cccc3Cl)s2)cc(N2CC[C@H](O)C2)n1 | JVM13 | ATP luminescence | 72 h | > 10 |
| O=C(NO)c1ccc(Cn2cnc3c(Nc4ccc(F)c(Cl)c4)ncnc32)cc1 | Raji | MTT | 72 h | 0.87 |
| COc1cccc2c1C(=O)c1c(O)c3c(c(O)c1C2=O)C[C@@](O)(C(=O)CO)C[C@@H]3O[C@H]1C[C@H](N)[C@H](O)[C@H](C)O1 | DOHH-2 | – | 96 h | 10 |
| COc1ccc(NC(=O)Nc2nc3cc(-c4ccc5ncn(CCN(C)C)c(=O)c5c4)ccc3s2)cc1 | PC-9 | MTT | 72 h | > 20 |
| Nc1cccc2c1CN(C1CCC(=O)NC1=O)C2=O (centres unmarked) | NCI-H929 | – | – | > 0.05 |
| COc1ccc(Nc2ncnc3c2ncn3Cc2ccc(C(=O)Nc3ccccc3N)cc2)cc1 | Raji | MTT | 72 h | 11 |
| COc1cccc(NC(=O)Nc2nc3cc(-c4ccc5ncn(CCC6CCCCC6)c(=O)c5c4)ccc3s2)c1 | PC-9 | MTT | 72 h | > 20 |
| O=C1CCC(N2C(=O)c3cccc4c(Cc5cnn(C6CCN(C(=O)CS)CC6)c5)ccc2c34)C(=O)N1 (centres unmarked) | NCI-H929 | – | – | 0.00123 |
| Cc1sc2c(c1C)C(c1ccc(Cl)cc1)=N[C@@H](CC(=O)NCCCCNC(=O)COc1cccc3c1C(=O)N(C1CCC(=O)NC1=O)C3=O)c1nnc(C)n1-2 (some centres unmarked) | AGS | CCK-8 | 72 h | 5.12 |
| Cc1cc(C)cc(NC(=O)Nc2nc3cc(-c4ccc5ncn(Cc6ccccc6)c(=O)c5c4)ccc3s2)c1 | PC-9 | MTT | 72 h | > 20 |
| COc1cc(C2C3=C(COC3=O)N(CCO)c3cc4c(cc32)CCC4)cc(OC)c1OC (centres unmarked) | EMT6 | ATP luminescence | 48 h | 0.18 |
| O=C(Nc1nc2cc(-c3ccc4ncn(Cc5ccccc5)c(=O)c4c3)ccc2s1)NC1CCCCC1 | PC-9 | MTT | 72 h | > 20 |
| COc1cc(C2C3=C(Nc4nc(SC)[nH]c(=O)c42)c2ccccc2C3=O)ccc1O (centres unmarked) | SK-OV-3 | MTT | 72 h | > 1000 |
| O=C1CCC(N2C(=O)c3cccc4c(Cc5ccc(CN6CCNCC6)nc5)ccc2c34)C(=O)N1 (centres unmarked) | NCI-H929 | – | – | 0.0135 |
| Cc1ccc(NC(=O)Nc2nc3cc(-c4ccc5ncn(Cc6ccccc6)c(=O)c5c4)ccc3s2)cc1 | PC-9 | MTT | 72 h | > 20 |
